Consider eleven molecules from ChEMBL document CHEMBL1250473, “Synthesis and primary cytotoxicity evaluation of new 5-benzylidene-2,4-thiazolidinedione derivatives” (2010).

Holding throughout (type): functional
Assay [1] deals with K562. As to the kind of experiment: Cytotoxicity against human K562 cells after 48 hrs by SRB. Particulars: K562, 48 h; for TGI: read-out: pTGI. The procedure, abridged: (§1)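 Cells kept in RPMI 1640 with 10% FBS and 2 mM L-glutamine, plated at 5000 cells/well and incubated 24 h at 37 °C, 5% CO2. A time-zero plate was TCA-fixed at dosing. DMSO stocks were diluted in medium into four 10-fold concentrations, 10^-4 to 10^-7 M. Exposure lasted 48 h continuously, then cells were fixed in cold TCA, stained with 0.4% SRB and eluted with 10 mM Tris. A540 was read. GI50 = [(Ti−Tz)/(C−Tz)]×100 = 50; TGI from Ti = Tz.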

Assay [2] relates to HepG2. As to the kind of experiment: Cytotoxicity against human HepG2 cells after 48 hrs by SRB. The settings on record: HepG2, 48 h; for TGI: read-out: pTGI. The procedure, abridged:
as §1

Assay [3] in a line: Cytotoxicity against human Gurav cells after 48 hrs by SRB. The settings on record: for TGI: read-out: pTGI. The procedure, abridged:
as §1

Assay [4] relates to KB. As to the kind of experiment: Cytotoxicity against human KB cells after 48 hrs by SRB. The settings on record: for TGI: read-out: pTGI. The method in brief:
as §1

For assay [5], the system named is PC-3. In words: Cytotoxicity against human PC3 cells after 48 hrs by SRB. The settings on record: PC-3, 48 h; for TGI: read-out: pTGI. The procedure, abridged: as §1
Assay [6] has as its system MCF7. In words: Cytotoxicity against human MCF7 cells after 48 hrs by SRB. The settings on record: MCF7, 48 h; for TGI: read-out: pTGI. The method in brief:
as §1

Assay [7] has as its system HOP-62. As to the kind of experiment: Cytotoxicity against human HOP62 cells after 48 hrs by SRB. Particulars: HOP-62, 48 h; for TGI: read-out: pTGI. The procedure, abridged:
as §1

Molecules are shown by their SMILES. A value given as a limit tells only on which side of the number the result lay.

As to `O=C1NC(=O)/C(=C/c2ccc(OCC(=O)N3c4ccccc4Sc4ccccc43)cc2)S1`, the 50% growth inhibitory concentration (GI50) in assay [1] was > 100 µM; in assay [2] it was > 100 µM; in assay [3] (Homo sapiens, Gurav, 48 h) it was > 100 µM; in assay [4], > 100 µM; in assay [5] it was 29.5 µM; in assay [6], 29.5 µM. The TGI is > 100 µM in assay [1]; > 100 µM in assay [2]; > 100 µM in assay [3] (Homo sapiens, Gurav, 48 h); > 100 µM in assay [4]; > 100 µM in assay [5]; > 100 µM in assay [6].

Regarding `O=C(COc1ccc(/C=C2\SC(=O)NC2=O)cc1)Nc1ccccn1`, the GI50 is > 100 µM in assay [1]; > 100 µM in assay [2]; > 100 µM in assay [3] (Homo sapiens, Gurav, 48 h); > 100 µM in assay [4]; 2.29 µM in assay [7]; 29.5 µM in assay [5]. This molecule also gave a GI50 in assay [6] of 29.5 µM. Besides, the TGI in assay [1] was > 100 µM; in assay [2], > 100 µM; in assay [3] (Homo sapiens, Gurav, 48 h) it was > 100 µM; in assay [4], > 100 µM; in assay [7], > 100 µM; in assay [5], > 100 µM. In addition, the TGI in assay [6] is > 100 µM.

Consider `Cc1c(NC(=O)COc2ccc(/C=C3\SC(=O)NC3=O)cc2)c(=O)n(-c2ccccc2)n1C`, for which the GI50 was > 100 µM in assay [1]; > 100 µM in assay [2]; > 100 µM in assay [3] (Homo sapiens, Gurav, 48 h); > 100 µM in assay [4]; 0.186 µM in assay [7]; > 100 µM in assay [5]. The GI50 in assay [6] is > 100 µM. Also, the TGI in assay [1] was > 100 µM; in assay [2], > 100 µM; in assay [3] (Homo sapiens, Gurav, 48 h), > 100 µM; in assay [4], > 100 µM; in assay [7], > 100 µM; in assay [5] it was > 100 µM. Moreover, in assay [6], the TGI was > 100 µM.

As to `COc1cccc2c1C(=O)c1c(O)c3c(c(O)c1C2=O)C[C@@](O)(C(=O)CO)C[C@@H]3O[C@H]1C[C@H](N)[C@H](O)[C@H](C)O1` [DOXORUBICIN], the GI50 in assay [1] was 2.57 µM; in assay [2] it was < 0.1 µM; in assay [3], 0.107 µM; in assay [3] (Homo sapiens, Gurav, 48 h), 0.158 µM; in assay [4], < 0.1 µM. In addition, the TGI in assay [1] was > 100 µM.

With `O=C(COc1ccc(/C=C2\SC(=O)NC2=O)cc1)Nc1ncc([N+](=O)[O-])s1`, the GI50 is > 100 µM in assay [1]; > 100 µM in assay [2]; > 100 µM in assay [3] (Homo sapiens, Gurav, 48 h); > 100 µM in assay [4]; > 100 µM in assay [7]; > 100 µM in assay [5]. In assay [6], the GI50 was > 100 µM. In addition, the TGI was > 100 µM in assay [1]; > 100 µM in assay [2]; > 100 µM in assay [3] (Homo sapiens, Gurav, 48 h); > 100 µM in assay [4]; > 100 µM in assay [7]; > 100 µM in assay [5]. In assay [6], the TGI was > 100 µM.

For the molecule `O=C(COc1ccc(/C=C2\SC(=O)NC2=O)cc1)Nc1nc2ccccc2s1`, the GI50 in assay [1] was > 100 µM; in assay [2], > 100 µM; in assay [3] (Homo sapiens, Gurav, 48 h) it was > 100 µM; in assay [4] it was > 100 µM; in assay [5], 28.2 µM; in assay [6], 25.1 µM. For the same molecule, the TGI in assay [1] was > 100 µM; in assay [2] it was > 100 µM; in assay [3] (Homo sapiens, Gurav, 48 h), > 100 µM; in assay [4] it was > 100 µM; in assay [5] it was > 100 µM; in assay [6], > 100 µM.

On to `Cc1cnc(NC(=O)COc2ccc(/C=C3\SC(=O)NC3=O)cc2)s1`, for which the GI50 in assay [1] was 2.24 µM; in assay [2], > 100 µM; in assay [4] it was > 100 µM; in assay [7], 30.9 µM; in assay [6], > 100 µM. Moreover, the TGI in assay [1], in assay [2], in assay [4], in assay [7] and in assay [6] was > 100 µM throughout.

As to `O=C1NC(=O)/C(=C\c2ccc(OCC(=O)N3C(=O)c4ccccc4S3(=O)=O)cc2)S1`, the GI50 is 2.69 µM in assay [1]; > 100 µM in assay [2]; 31.6 µM in assay [3] (Homo sapiens, Gurav, 48 h); > 100 µM in assay [4]; > 100 µM in assay [7]; > 100 µM in assay [5]. The concentration for 50% growth inhibition (GI50) in assay [6] was 37.2 µM. Besides, the TGI in assay [1] is > 100 µM; in assay [2], > 100 µM; in assay [3] (Homo sapiens, Gurav, 48 h), > 100 µM; in assay [4] it was > 100 µM; in assay [7], > 100 µM; in assay [5], > 100 µM. Also, in assay [6], the TGI was > 100 µM.

Consider `CCCCC1=NC2(CCCC2)C(=O)N1C(=O)COc1ccc(/C=C2/SC(=O)NC2=O)cc1`, for which the GI50 was > 100 µM in assay [1]; > 100 µM in assay [2]; > 100 µM in assay [3] (Homo sapiens, Gurav, 48 h); > 100 µM in assay [4]; 29.5 µM in assay [7]; > 100 µM in assay [5]. This molecule gave a GI50 in assay [6] of 28.2 µM. The TGI in assay [1] is > 100 µM; in assay [2], > 100 µM; in assay [3] (Homo sapiens, Gurav, 48 h) it was > 100 µM; in assay [4], > 100 µM; in assay [7] it was > 100 µM; in assay [5] it was > 100 µM. The TGI in assay [6] is > 100 µM.

`O=C(COc1ccc(/C=C2\SC(=O)NC2=O)cc1)Nc1cccc(C(F)(F)F)c1`: the GI50 in assay [1] was 0.191 µM; in assay [2] it was > 100 µM; in assay [4], 2.24 µM; in assay [7] it was > 100 µM; in assay [5], 2.51 µM. Also, the TGI in assay [1], in assay [2], in assay [4], in assay [7] and in assay [5] was > 100 µM in each case.

For `Cc1cc(NC(=O)COc2ccc(/C=C3\SC(=O)NC3=O)cc2)no1`, the GI50 in assay [1] is 2.75 µM; in assay [2], > 100 µM; in assay [3] (Homo sapiens, Gurav, 48 h), 38.9 µM; in assay [4] it was > 100 µM; in assay [7], > 100 µM; in assay [5], > 100 µM. In assay [6], this molecule gave a GI50 of 39.8 µM. Also, the TGI was > 100 µM in assay [1]; > 100 µM in assay [2]; > 100 µM in assay [3] (Homo sapiens, Gurav, 48 h); > 100 µM in assay [4]; > 100 µM in assay [7]; > 100 µM in assay [5]. Also, in assay [6], the TGI was > 100 µM.

What is called GI50 is the concentration that inhibits growth by half.
